In ChEMBL document CHEMBL3526048, “In vitro metabolism of rivoglitazone, a novel peroxisome proliferator-activated receptor γ agonist, in rat, monkey, and human liver microsomes and freshly isolated hepatocytes” (Drug Metab Dispos, 2011):

Key:
Cytochrome P450 3A4 = Cytochrome P450 3A4 (Homo sapiens, UniProt P08684); assay: Activity of human CYP3A4 expressed in microsomes isolated from baculovirus infected insect cell assessed as enzyme-mediated 2-amino-3-((1-carboxy-2-(4-((6-methoxy-1-methyl-1H-benzo[d]imidazol-2-yl)methoxy)phenyl)ethyl)disulfanyl)propanoic acid formation at 20 uM after 2 hrs by radio-HPLC/LC-MS/MS analysis; format: ADME
Outline: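 Baculovirus-insect-cell microsomes expressing the human CYP (1 mg/ml protein) were incubated with [14C]rivoglitazone (20 μM) in 50 mM potassium phosphate (pH 7.4) or 100 mM Tris-HCl (pH 7.5) with an NADPH-generating system (2 mM NADP+, 20 mM glucose 6-phosphate, 2 units/ml G6PDH, 10 mM MgCl2) for 2 h at 37°C. Insect-cell control supersomes served as the control. Reactions were stopped with acetonitrile, and the concentrated supernatants were analysed by radio-HPLC, LC-MS and LC-MS/MS.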

[1] = target: T1, UDP-glucuronosyltransferase 1A6 (Homo sapiens, UniProt P19224); assay: Activity of human UGT1A6 expressed in microsomes isolated from baculovirus infected insect cell assessed as enzyme-mediated (2S,3S,4S,5R,6R)-6-((1-carboxy-2-(4-((6-methoxy-1-methyl-1H-benzo[d]imidazol-2-yl)methoxy)phenyl)ethylthio)carbonylamino)-3,4,5-trihydroxytetrahydro-2H-pyran-2-carboxylic acid formation at 20 uM after 4 hrs by radio-HPLC/LC-MS/MS analysis in presence of UDPGA; format: ADME
T1 sequence (P19224 whole entry): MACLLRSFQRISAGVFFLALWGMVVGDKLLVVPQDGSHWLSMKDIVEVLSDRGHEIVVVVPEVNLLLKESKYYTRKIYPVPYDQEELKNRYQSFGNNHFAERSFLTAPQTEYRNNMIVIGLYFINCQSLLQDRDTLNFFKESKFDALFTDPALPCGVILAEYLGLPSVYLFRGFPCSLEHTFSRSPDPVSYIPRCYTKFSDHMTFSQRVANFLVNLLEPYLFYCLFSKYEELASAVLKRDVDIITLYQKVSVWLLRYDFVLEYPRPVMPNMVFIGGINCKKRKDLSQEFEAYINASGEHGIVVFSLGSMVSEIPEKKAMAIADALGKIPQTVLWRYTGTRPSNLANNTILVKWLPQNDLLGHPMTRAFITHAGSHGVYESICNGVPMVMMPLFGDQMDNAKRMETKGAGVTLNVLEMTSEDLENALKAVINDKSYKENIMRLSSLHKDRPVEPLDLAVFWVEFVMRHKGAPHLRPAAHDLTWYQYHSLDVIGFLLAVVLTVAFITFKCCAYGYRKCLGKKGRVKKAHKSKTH

[2] = target: T2, UDP-glucuronosyltransferase 1A4 (Homo sapiens, UniProt P22310); assay: Activity of human UGT1A4 expressed in microsomes isolated from baculovirus infected insect cell assessed as enzyme-mediated 2-mercapto-3-(4-((6-methoxy-1-methyl-1H-benzo[d]imidazol-2-yl)methoxy)phenyl)propanoic acid formation at 20 uM after 4 hrs by radio-HPLC/LC-MS/MS analysis in presence of UDPGA; format: ADME
T2 sequence (P22310 whole entry): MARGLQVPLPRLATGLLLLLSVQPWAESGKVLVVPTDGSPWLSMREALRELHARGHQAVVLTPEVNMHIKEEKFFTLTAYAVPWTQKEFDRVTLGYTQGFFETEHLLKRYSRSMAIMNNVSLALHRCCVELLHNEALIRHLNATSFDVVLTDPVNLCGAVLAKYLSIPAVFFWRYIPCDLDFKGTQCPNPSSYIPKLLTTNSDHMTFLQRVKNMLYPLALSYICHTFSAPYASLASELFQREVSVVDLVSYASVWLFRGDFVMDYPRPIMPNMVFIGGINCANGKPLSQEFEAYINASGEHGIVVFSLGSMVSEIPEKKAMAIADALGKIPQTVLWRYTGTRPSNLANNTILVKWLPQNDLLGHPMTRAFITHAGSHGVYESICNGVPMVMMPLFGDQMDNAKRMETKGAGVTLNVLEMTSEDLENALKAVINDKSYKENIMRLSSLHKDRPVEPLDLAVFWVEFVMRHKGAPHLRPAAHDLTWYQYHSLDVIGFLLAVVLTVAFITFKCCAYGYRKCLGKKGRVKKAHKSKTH

[3] = Drug metabolism in cynomolgus monkey liver microsomes assessed as formation of (2S,3S,4S,5R,6R)-3,4,5-trihydroxy-6-(5-(4-((6-methoxy-1-methyl-1H-benzo[d]imidazol-2-yl)methoxy)benzyl)-2,4-dioxothiazolidin-3-yl)tetrahydro-2H-pyran-2-carboxylic acid at 20 uM after 4 hrs by radio-HPLC/LC-MS/MS analysis in presence of UDPGA and UDPGA/SAM; format: ADME, Macaca fascicularis
[4] = Drug metabolism in human hepatocytes assessed as formation of (2S,3S,4S,5R,6R)-6-((1-carboxy-2-(4-((6-methoxy-1-methyl-1H-benzo[d]imidazol-2-yl)methoxy)phenyl)ethylthio)carbonylamino)-3,4,5-trihydroxytetrahydro-2H-pyran-2-carboxylic acid at 30 uM after 3 hrs by radio-HPLC/LC-MS/MS analysis in presence of UDPGA and UDPGA/SAM; format: ADME, cell-based, Hepatocyte
Cytochrome P450 1A2 = target: T3, Cytochrome P450 1A2 (Homo sapiens, UniProt P05177); assay: Activity of human CYP1A2 expressed in microsomes isolated from baculovirus infected insect cell assessed as enzyme-mediated compound formation treated with [14C]-rivoglitazone at 20 uM after 2 hrs by radio-HPLC/LC-MS/MS analysis in presence of NADPH-generating system; format: ADME
T3 sequence (P05177 whole entry): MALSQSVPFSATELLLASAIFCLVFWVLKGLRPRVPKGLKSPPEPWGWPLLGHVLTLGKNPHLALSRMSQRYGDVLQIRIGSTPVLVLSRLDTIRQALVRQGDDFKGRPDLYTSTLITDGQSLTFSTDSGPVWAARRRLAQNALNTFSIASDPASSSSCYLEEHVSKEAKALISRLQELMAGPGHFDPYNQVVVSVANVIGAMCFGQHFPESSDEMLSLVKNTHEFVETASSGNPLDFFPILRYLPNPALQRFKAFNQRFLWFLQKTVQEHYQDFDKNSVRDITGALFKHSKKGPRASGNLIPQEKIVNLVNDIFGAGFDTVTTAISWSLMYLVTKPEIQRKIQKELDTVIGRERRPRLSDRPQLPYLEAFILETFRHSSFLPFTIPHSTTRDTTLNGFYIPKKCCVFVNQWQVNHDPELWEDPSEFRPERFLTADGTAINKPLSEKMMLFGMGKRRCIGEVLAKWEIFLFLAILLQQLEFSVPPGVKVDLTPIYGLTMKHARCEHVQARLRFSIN
Outline: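 Baculovirus/insect-cell microsomes expressing single human CYPs, 1 mg/ml protein, with 50 mM potassium phosphate (pH 7.4) or 100 mM Tris-HCl (pH 7.5). NADPH-generating system: 2 mM NADP⁺, 20 mM glucose 6-phosphate, 2 units/ml G6PDH, 10 mM MgCl₂. [¹⁴C]rivoglitazone at 20 μM, 2 h at 37°C with shaking. Control used insect-cell control supersomes. Stopped with acetonitrile; supernatant concentrated under nitrogen; metabolites analysed by radio-HPLC, LC-MS and LC-MS/MS.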

Chain of Cytochrome P450 3A4 (P08684 whole entry): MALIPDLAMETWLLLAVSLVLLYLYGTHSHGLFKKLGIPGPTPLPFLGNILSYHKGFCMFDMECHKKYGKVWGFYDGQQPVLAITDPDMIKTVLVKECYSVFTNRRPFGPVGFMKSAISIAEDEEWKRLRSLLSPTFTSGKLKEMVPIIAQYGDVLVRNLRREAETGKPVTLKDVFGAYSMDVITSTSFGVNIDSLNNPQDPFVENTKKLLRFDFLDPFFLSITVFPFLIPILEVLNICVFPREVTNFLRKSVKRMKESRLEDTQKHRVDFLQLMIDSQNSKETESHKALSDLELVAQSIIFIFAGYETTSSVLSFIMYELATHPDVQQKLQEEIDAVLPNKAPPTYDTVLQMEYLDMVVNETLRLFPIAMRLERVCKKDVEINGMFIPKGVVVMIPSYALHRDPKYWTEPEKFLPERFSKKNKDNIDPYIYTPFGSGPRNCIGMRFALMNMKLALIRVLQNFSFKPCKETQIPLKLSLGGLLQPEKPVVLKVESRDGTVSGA

| Drug metabolism (Cytochrome P450 3A4) | Drug metabolism [1] | Drug metabolism [2] | Drug metabolism [3] | Drug metabolism [4] | Drug metabolism (Cytochrome P450 1A2) | Structure (SMILES) |
| --- | --- | --- | --- | --- | --- | --- |
| metabolite_not_detected | metabolite_not_detected | metabolite_not_detected | metabolite_detected | metabolite_detected |  | COc1ccc2nc(COc3ccc(C[14CH]4SC(=O)NC4=O)cc3)n(C)c2c1.Cl (racemic) |
|  |  |  |  |  | metabolite_detected | COc1ccc2nc(COc3ccc(CC(S)C(=O)O)cc3)n(C)c2c1 (stereo unspecified) |
